{"source": "ChEMBL document CHEMBL5316310", "about": "“Discovery of MK-8189, a Highly Potent and Selective PDE10A Inhibitor for the Treatment of Schizophrenia” (J Med Chem, 2023)", "key": {"[1]": {"assay": "Toxicity in CHO cells assessed as chromosomal aberration", "type": "cell-based, Cricetulus griseus", "conditions": "chinese hamster"}, "[2]": {"assay": "Toxicity in rat assessed as prolactin release", "conditions": "in vivo"}, "[3]": {"assay": "Plasma concentration in rat at 0.25 mg/kg, po measured after 1 hr", "type": "ADME, organism-based", "procedure,_shortened": "(§1)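 Rat novel object recognition (episodic memory) study, orally dosed. Plasma drawn 1 h post dose at end of the experiment for compound level. n = 4/group, reported as mean (SEM).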"}, "[4]": {"assay": "Aqueous solubility of the compound at pH 7", "type": "physicochemical", "conditions": "buffer"}, "[5]": {"assay": "Protein binding in rat plasma assessed as unbound fraction", "type": "ADME, cell-free"}, "[6]": {"assay": "Half-life in Wistar-Hannover rat at 2 mg/kg, iv by LC-MS/MS analysis", "type": "ADME, organism-based", "conditions": "in vivo", "procedure,_shortened": "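IV bolus in DMSO/PEG400 (1:1). Male Wistar–Hannover rats (n = 3, ~300 g): 2 mg/kg via jugular cannula, sampled 0.03–24 h. Male rhesus (n = 3): 0.5 mg/kg into saphenous or cephalic vein, sampled to 24 h. Plasma (EDTA) analysed by LC-MS/MS after acetonitrile precipitation. Non-compartmental analysis; CL = dose/AUC0-inf; t1/2 from log-linear regression of the terminal phase. Values are means.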"}, "[7]": {"assay": "Plasma concentration in MK-801-induced psychosis rat model at 0.25 mg/kg, po administered 1 hr prior to MK-801 administration and measured after 90 mins", "type": "ADME, organism-based", "conditions": "time 150 min", "procedure,_shortened": "(§2)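 Rats dosed orally, then MK-801 1 h later; locomotor activity recorded over 90 min. Plasma drawn 2.5 h post dose at end of the study and assayed for compound. n = 8/group, reported as mean (SEM).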"}, "[8]": {"assay": "Solubility of compound in acidic simulated gastric fluid", "type": "physicochemical", "conditions": "simulated gi fluid"}, "[9]": {"biological_target": "Sodium channel protein type 5 subunit alpha (Homo sapiens, UniProt Q14524)", "sequence (Q14524 whole entry)": "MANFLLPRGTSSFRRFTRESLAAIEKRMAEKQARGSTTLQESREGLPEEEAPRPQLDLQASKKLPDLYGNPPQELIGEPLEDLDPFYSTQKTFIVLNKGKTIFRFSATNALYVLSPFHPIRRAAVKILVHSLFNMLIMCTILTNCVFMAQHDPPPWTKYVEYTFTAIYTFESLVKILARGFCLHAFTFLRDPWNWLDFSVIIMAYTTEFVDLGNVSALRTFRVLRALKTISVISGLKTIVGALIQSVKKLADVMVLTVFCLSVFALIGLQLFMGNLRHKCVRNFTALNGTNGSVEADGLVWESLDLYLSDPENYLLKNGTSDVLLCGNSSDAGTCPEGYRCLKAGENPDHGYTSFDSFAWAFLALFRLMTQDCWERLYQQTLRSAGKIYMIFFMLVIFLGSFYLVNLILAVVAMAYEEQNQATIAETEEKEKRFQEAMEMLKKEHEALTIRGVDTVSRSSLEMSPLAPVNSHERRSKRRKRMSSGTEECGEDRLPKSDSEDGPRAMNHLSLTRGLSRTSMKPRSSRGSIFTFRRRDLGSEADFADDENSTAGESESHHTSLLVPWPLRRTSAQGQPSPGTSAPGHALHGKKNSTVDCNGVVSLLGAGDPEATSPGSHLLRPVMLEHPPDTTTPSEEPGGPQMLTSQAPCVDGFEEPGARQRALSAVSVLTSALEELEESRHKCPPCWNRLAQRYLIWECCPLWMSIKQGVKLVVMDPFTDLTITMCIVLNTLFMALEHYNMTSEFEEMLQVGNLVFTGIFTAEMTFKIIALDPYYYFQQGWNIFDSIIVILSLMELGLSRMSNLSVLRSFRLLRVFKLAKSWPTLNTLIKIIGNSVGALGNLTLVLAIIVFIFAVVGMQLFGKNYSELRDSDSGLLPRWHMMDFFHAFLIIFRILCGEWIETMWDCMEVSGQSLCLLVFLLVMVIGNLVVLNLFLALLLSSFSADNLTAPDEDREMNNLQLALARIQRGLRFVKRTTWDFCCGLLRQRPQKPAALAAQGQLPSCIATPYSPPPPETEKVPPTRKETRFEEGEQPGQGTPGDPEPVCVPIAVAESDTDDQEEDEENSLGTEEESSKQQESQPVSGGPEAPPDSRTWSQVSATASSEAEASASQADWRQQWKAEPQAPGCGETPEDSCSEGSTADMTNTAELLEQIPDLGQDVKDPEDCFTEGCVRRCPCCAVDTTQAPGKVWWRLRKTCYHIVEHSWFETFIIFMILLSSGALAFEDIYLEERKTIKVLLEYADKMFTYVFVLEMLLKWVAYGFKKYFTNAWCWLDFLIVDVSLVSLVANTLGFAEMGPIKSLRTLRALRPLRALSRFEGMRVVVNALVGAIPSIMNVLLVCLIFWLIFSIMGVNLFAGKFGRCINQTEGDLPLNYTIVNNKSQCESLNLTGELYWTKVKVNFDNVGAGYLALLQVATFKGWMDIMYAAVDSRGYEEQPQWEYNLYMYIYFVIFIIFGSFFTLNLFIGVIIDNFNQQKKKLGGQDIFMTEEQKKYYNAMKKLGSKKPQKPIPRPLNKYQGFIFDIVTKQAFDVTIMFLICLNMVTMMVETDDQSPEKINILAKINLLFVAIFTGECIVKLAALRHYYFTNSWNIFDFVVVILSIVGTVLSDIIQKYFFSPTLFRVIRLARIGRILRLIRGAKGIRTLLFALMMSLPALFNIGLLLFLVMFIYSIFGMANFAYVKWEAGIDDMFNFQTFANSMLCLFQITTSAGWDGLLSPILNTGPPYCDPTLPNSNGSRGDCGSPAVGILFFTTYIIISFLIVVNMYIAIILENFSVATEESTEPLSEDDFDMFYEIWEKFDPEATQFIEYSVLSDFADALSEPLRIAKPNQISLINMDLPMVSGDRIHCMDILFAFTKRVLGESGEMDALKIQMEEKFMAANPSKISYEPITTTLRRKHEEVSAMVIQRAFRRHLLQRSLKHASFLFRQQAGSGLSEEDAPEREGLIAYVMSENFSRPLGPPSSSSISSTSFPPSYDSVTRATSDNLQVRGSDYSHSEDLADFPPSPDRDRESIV", "assay": "Inhibition of Nav1.5 (unknown origin)"}, "[10]": {"assay": "Plasma concentration in rat at 0.08 mg/kg, po measured after 1 hr", "type": "ADME, organism-based", "procedure,_shortened": "as §1"}, "Rattus norvegicus": {"tested_on": "Rattus norvegicus", "assay": "Anti-psychotic activity in rat assessed as inhibition of MK-801-induced hyperlocomotion administered orally 1 hr prior to MK-801 administration and measured for 90 mins", "type": "functional, organism-based", "conditions": "dose 0.25-0.75 mg/kg, route po, time 150.0 min", "procedure,_shortened": "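Rats given compound orally at 0.25–0.75 mg/kg 1 h before the NMDA antagonist MK-801. Total distance travelled was recorded over 90 min and compared with vehicle + MK-801 groups (p < 0.05). n = 8/group; mean ± SEM.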"}, "[11]": {"assay": "Oral bioavailability in Wistar-Hannover rat at 10 mg/kg", "type": "ADME, organism-based", "conditions": "in vivo", "procedure,_shortened": "(§3)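 Oral gavage, 5 mL/kg. Rats (n = 3 male Wistar–Hannover) received 10 mg/kg in acidified 10% Tween 80, pH 2, sampled 0.25–24 h. Rhesus (2 female, 1 male) received 5 mg/kg in 0.5% methylcellulose with 1 mol equiv HCl. Plasma quantified by LC-MS/MS. F was taken from dose-adjusted PO/IV AUC0-inf ratios versus the 2 mg/kg (rat) or 0.5 mg/kg (rhesus) IV legs; values are means of n = 3.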"}, "[12]": {"assay": "Selectivity ratio of Ki for N-terminal GST-tagged human recombinant PDE4A1A (1 to 647 residues) expressed in baculovirus-infected Sf9 cells to Ki for human PDE10A2 transfected in human AD293 cells cytosolic fraction"}, "[13]": {"assay": "Plasma concentration in MK-801-induced psychosis rat model at 0.75 mg/kg, po administered 1 hr prior to MK-801 administration and measured after 90 mins", "type": "ADME, organism-based", "conditions": "time 150 min", "procedure,_shortened": "as §2"}, "[14]": {"biological_target": "T1, cAMP and cAMP-inhibited cGMP 3',5'-cyclic phosphodiesterase 10A (Homo sapiens, UniProt Q9Y233)", "T1 sequence (Q9Y233 whole entry)": "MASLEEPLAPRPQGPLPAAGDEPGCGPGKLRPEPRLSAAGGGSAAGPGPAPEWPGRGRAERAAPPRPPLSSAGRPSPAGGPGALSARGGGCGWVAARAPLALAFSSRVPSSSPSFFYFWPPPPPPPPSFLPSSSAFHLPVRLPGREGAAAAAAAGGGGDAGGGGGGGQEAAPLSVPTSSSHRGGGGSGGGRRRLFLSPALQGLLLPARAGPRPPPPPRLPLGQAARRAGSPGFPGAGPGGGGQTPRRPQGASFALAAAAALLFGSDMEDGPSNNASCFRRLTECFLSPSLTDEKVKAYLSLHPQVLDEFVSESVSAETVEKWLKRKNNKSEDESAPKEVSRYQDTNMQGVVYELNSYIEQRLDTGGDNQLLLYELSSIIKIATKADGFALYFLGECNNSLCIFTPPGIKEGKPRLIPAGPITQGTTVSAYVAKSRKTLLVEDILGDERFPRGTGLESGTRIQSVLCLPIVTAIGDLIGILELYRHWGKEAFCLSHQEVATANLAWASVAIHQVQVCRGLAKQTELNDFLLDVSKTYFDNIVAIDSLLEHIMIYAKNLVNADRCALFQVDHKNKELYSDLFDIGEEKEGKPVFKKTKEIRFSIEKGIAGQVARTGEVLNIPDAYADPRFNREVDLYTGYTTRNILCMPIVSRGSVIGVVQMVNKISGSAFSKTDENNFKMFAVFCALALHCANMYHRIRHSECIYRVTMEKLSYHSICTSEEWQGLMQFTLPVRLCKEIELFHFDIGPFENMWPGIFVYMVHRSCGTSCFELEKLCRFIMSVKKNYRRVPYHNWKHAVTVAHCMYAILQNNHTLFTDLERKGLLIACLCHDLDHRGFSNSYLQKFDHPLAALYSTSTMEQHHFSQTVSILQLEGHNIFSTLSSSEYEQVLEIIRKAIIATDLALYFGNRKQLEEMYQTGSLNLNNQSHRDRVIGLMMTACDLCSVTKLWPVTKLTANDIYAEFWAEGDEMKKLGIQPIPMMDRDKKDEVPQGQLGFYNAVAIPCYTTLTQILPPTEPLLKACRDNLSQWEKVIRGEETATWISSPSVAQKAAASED", "assay": "Inhibition of human PDE10A2 transfected in human AD293 cells cytosolic fraction using cAMP as substrate by fluorescence polarization assay", "type": "subcellular, Cytosol"}, "[15]": {"assay": "Volume of distribution at steady state in Rhesus monkey at 0.5 mg/kg, iv by LC-MS/MS analysis", "type": "ADME, organism-based, Macaca mulatta", "conditions": "in vivo, read-out: Vdss", "procedure,_shortened": "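Three male rhesus monkeys received a 0.5 mg/kg IV bolus into the saphenous or cephalic vein, dosed from a 5 mg/mL solution in DMSO:PEG400 (1:1). EDTA plasma was collected from pre-dose to 24 h. Samples were protein-precipitated with acetonitrile and quantified by positive-ion APCI LC-MS/MS. Vdss was obtained by non-compartmental analysis as clearance × mean residence time, and values are means (n = 3).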"}, "[16]": {"assay": "Volume of distribution at steady state in Wistar-Hannover rat at 2 mg/kg, iv by LC-MS/MS analysis", "type": "ADME, organism-based", "conditions": "in vivo, read-out: Vdss", "procedure,_shortened": "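Male Wistar–Hannover rats (~300 g, n = 3) received a 2 mg/kg IV bolus through a jugular vein cannula, dosed from a 5 mg/mL solution in DMSO/PEG400 (1:1). EDTA blood was sampled from pre-dose to 24 h. Plasma was protein-precipitated with acetonitrile and analysed by positive-ion APCI LC-MS/MS. Vdss was calculated non-compartmentally as plasma clearance × mean residence time and reported as the mean.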"}, "[17]": {"assay": "Protein binding in human plasma assessed as unbound fraction", "type": "ADME, cell-free"}, "[18]": {"biological_target": "T1, cAMP and cAMP-inhibited cGMP 3',5'-cyclic phosphodiesterase 10A", "assay": "Inhibition of human recombinant full length PDE10A"}, "[19]": {"biological_target": "T1, cAMP and cAMP-inhibited cGMP 3',5'-cyclic phosphodiesterase 10A", "assay": "Reversible binding affinity to human full length His-tagged PDE10A2 assessed as half-life on the enzyme measured at 25 degC by surface plasmon resonance analysis"}, "[20]": {"assay": "Selectivity ratio of Ki for N-terminal GST-tagged human recombinant PDE1A expressed in baculovirus-infected Sf9 cells to Ki for human PDE10A2 transfected in human AD293 cells cytosolic fraction"}, "[21]": {"assay": "Plasma concentration in MK-801-induced psychosis rat model at 0.5 mg/kg, po administered 1 hr prior to MK-801 administration and measured after 90 mins", "type": "ADME, organism-based", "conditions": "time 150 min", "procedure,_shortened": "as §2"}, "[22]": {"assay": "Solubility of compound in FaSSIF", "type": "physicochemical", "conditions": "simulated gi fluid"}, "[23]": {"assay": "Protein binding in human plasma", "type": "ADME, cell-free"}, "[24]": {"assay": "Selectivity ratio of Ki for N-terminal GST-tagged full length human recombinant PDE8A1 expressed in baculovirus-infected Sf9 cells to Ki for human PDE10A2 transfected in human AD293 cells cytosolic fraction"}, "[25]": {"assay": "Selectivity ratio of Ki for N-terminal GST-tagged and C-terminal His-tagged human recombinant PDE7A (122 to 456 residues) expressed in baculovirus-infected Sf9 cells to Ki for human PDE10A2 transfected in human AD293 cells cytosolic fraction"}, "[26]": {"assay": "In vivo receptor occupancy at PDE10A receptor in rat striatum at 0.25 mg/kg, po measured after 1 hr", "type": "functional", "procedure,_shortened": "(§4)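 Striatal PDE10A occupancy in rats given the compound orally during the novel object recognition test. Occupancy was not measured directly but derived from plasma concentration taken 1 h post dose. n = 4/group, reported as mean (SEM).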"}, "[27]": {"biological_target": "Somatostatin receptor type 2 (Homo sapiens, UniProt P30874)", "sequence (P30874 whole entry)": "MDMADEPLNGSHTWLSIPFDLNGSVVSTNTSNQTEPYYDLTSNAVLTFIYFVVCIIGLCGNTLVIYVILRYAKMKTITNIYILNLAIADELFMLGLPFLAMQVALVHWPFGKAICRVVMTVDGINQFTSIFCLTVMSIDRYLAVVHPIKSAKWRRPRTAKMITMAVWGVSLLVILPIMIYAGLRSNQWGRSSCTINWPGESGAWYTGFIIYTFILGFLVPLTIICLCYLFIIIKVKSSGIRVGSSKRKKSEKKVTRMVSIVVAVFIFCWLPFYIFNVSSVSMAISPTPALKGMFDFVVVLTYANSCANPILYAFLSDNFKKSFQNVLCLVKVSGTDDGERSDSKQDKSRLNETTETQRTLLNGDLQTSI", "assay": "Displacement of [125I]somatostatin from human full-length recombinant SSTR2 expressed in CHO-K1 cells by radioligand binding assay", "type": "cell-based"}, "[28]": {"assay": "Oral bioavailability in Rhesus monkey at 5 mg/kg by LC-MS/MS analysis", "type": "ADME, organism-based, Macaca mulatta", "conditions": "in vivo", "procedure,_shortened": "as §3"}, "[29]": {"assay": "Toxicity in rat assessed as weight gain", "conditions": "in vivo"}, "[30]": {"assay": "Protein binding in monkey plasma assessed as unbound fraction", "type": "ADME, cell-free, Macaca mulatta", "conditions": "rhesus monkey"}, "[31]": {"assay": "In vivo receptor occupancy at PDE10A receptor in rat striatum at 0.08 mg/kg, po measured after 1 hr", "type": "functional", "procedure,_shortened": "as §4"}}}
{"molecule": "Cc1ccc([C@H]2C[C@@H]2COc2cc(NCc3nnc(C)s3)nc(C)n2)nc1", "note": "[MK-8189]", "values": [{"measurement": "Activity", "setting": "[1]", "result": "Non-Toxic"}, {"measurement": "Activity", "setting": "[2]", "result": "Non-Toxic"}, {"measurement": "concentration at 1 h", "setting": "[3]", "result": 29, "unit": "nM"}, {"measurement": "solubility", "setting": "[4]", "result": 167, "unit": "µM"}, {"measurement": "Fu", "setting": "[5]", "result": 8.2, "unit": "%"}, {"measurement": "t1/2", "setting": "[6]", "result": 4.8, "unit": "h"}, {"measurement": "concentration at 2.5 h", "setting": "[7]", "result": 17, "unit": "nM"}, {"measurement": "solubility", "setting": "[8]", "result": 5, "unit": "mg/mL"}, {"measurement": "IC50", "setting": "[9]", "result": "> 30", "unit": "µM"}, {"measurement": "concentration at 1 h", "setting": "[10]", "result": 16, "unit": "nM"}, {"measurement": "Activity", "setting": "Rattus norvegicus", "result": "Dose-Dependent Effect"}, {"measurement": "F", "setting": "[11]", "result": 46, "unit": "%"}, {"measurement": "Ratio Ki", "setting": "[12]", "result": "> 500000"}, {"measurement": "concentration at 2.5 h", "setting": "[13]", "result": 50, "unit": "nM"}, {"measurement": "Ki", "setting": "[14]", "result": 0.029, "unit": "nM"}, {"measurement": "Vd", "setting": "[15]", "result": 1.4, "unit": "L/kg"}, {"measurement": "Vd", "setting": "[16]", "result": 0.93, "unit": "L/kg"}, {"measurement": "Fu", "setting": "[17]", "result": 4, "unit": "%"}, {"measurement": "IC50", "setting": "[18]", "result": 1.6, "unit": "nM"}, {"measurement": "T1/2", "setting": "[19]", "result": 6.7, "unit": "min"}, {"measurement": "Ratio Ki", "setting": "[20]", "result": "> 500000"}, {"measurement": "concentration at 2.5 h", "setting": "[21]", "result": 36, "unit": "nM"}, {"measurement": "solubility", "setting": "[22]", "result": 0.17, "unit": "mg/mL"}, {"measurement": "PPB", "setting": "[23]", "result": 96, "unit": "%"}, {"measurement": "Ratio Ki", "setting": "[24]", "result": "> 500000"}, {"measurement": "Ratio Ki", "setting": "[25]", "result": "> 500000"}, {"measurement": "Occ", "setting": "[26]", "result": 34, "unit": "%"}, {"measurement": "IC50", "setting": "[27]", "result": 2800, "unit": "nM"}, {"measurement": "F", "setting": "[28]", "result": 41, "unit": "%"}, {"measurement": "Activity", "setting": "[29]", "result": "Non-Toxic"}, {"measurement": "Fu", "setting": "[30]", "result": 8.7, "unit": "%"}, {"measurement": "Occ", "setting": "[31]", "result": 24, "unit": "%"}]}
